From ChEMBL document CHEMBL4000145, “Discovery and Optimization of a Porcupine Inhibitor” (J Med Chem, 2015)
In brackets after ≈: the same amount, converted by molar mass. Activity calls are given as the source filed them. No cut-off for these calls is given here.

How the values were obtained:
[1] = target: T1, Protein-serine O-palmitoleoyltransferase porcupine (Homo sapiens, UniProt Q9H237); assay: Inhibition of porcupine (unknown origin) expressed in HEK293-STF3A cells assessed as inhibition of Wnt signaling by measuring decrease in beta-catenin-mediated transcriptional activity after 24 hrs by Steady-Glo luciferase assay; assay type: cell-based
T1 sequence (Q9H237 whole entry): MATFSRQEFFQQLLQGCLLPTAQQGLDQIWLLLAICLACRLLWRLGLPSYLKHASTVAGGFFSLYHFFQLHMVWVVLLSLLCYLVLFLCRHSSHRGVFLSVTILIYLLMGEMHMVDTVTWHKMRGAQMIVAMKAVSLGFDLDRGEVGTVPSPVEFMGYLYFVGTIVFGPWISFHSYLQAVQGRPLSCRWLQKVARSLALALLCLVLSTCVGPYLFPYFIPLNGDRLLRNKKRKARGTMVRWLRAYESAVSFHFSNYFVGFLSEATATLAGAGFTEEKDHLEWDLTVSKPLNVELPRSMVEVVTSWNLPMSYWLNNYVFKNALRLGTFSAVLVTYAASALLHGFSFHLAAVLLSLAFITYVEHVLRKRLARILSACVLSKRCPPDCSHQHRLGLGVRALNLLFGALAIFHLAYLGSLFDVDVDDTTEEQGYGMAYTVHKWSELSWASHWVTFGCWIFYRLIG
In short: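 HEK293-STF3A cells, 2 × 10⁴ per well, incubated overnight at 37 °C. Serially diluted compound added at final 50 μM to 1.5 nM. After 1 day, Steady-Glo luciferase added for 10 min at room temperature and luminescence read. IC50 derived from the dilution series.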

[2] = Intrinsic clearance in mouse liver microsomes; assay type: ADME, microsome; conditions: read-out: CLH
[3] = Thermodynamic solubility of the compound at pH 7.4; assay type: physicochemical; conditions: buffer, read-out: Therm_solubility
In short: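 Compound at 500 μM from DMSO stock in pH 7.4 buffer, 1.0% DMSO. Incubated 18 h, then vacuum filtered. Filtrate mixed 1:1 with 1-propanol and quantified by UV spectroscopy.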

[4] = Permeability of the compound at pH 7.4 by PAMPA assay; assay type: physicochemical; conditions: read-out: permeability
[5] = target: Cytochrome P450 2D6 (Homo sapiens, UniProt P10635); assay: Inhibition of CYP2D6 (unknown origin)
Sequence of Cytochrome P450 2D6 (P10635 whole entry): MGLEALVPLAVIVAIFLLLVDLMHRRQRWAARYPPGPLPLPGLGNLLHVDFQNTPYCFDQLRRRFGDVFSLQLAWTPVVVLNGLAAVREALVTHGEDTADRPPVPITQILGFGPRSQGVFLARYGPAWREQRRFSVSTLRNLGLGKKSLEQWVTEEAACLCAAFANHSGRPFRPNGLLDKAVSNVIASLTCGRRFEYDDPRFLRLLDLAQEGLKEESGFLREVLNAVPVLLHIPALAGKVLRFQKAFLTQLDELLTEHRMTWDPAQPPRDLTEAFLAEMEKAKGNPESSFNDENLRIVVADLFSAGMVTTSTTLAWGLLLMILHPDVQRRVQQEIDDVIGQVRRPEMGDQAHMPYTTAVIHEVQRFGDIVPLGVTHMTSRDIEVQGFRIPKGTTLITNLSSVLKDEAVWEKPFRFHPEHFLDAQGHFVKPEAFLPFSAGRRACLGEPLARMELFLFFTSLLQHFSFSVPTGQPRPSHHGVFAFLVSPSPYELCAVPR

[6] = target: Cytochrome P450 3A4 (Homo sapiens, UniProt P08684); assay: Inhibition of CYP3A4 (unknown origin)
Sequence of Cytochrome P450 3A4 (P08684 whole entry): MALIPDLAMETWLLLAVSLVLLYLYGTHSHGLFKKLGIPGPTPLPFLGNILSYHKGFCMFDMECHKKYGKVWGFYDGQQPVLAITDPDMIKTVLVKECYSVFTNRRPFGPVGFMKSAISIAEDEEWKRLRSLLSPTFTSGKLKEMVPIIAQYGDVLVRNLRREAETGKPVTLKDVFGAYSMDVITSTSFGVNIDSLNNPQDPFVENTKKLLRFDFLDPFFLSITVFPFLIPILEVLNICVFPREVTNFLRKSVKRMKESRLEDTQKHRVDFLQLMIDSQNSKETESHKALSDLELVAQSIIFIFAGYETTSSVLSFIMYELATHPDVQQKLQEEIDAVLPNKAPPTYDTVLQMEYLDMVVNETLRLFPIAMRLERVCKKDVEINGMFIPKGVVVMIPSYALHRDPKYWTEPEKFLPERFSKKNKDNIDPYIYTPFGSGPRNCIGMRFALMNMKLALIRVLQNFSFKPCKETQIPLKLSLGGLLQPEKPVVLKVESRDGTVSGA

[7] = target: T2, Protein-serine O-palmitoleoyltransferase porcupine (Homo sapiens) (UniProt Q9H237); assay: Inhibition of PORCN-mediated V5-tagged Wnt3A palmitoylation in human HeLa cells at 100 nM measured after over night incubation by Western blot analysis; assay type: cell-based
T2 sequence (whole entry): T1 sequence (Q9H237 whole entry)
In short: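 HeLa cells seeded 3 × 10⁶ per 10 cm dish, overnight at 37 °C, then transfected with 5 μg pcDNA3.2/V5-Wnt3a. After 6 h, washed and given 100 μM ω-alkynyl palmitate in medium with 5% fatty-acid-free BSA plus compound (100 nM) or DMSO, overnight at 37 °C. From 600 μg lysate, V5-Wnt3a was immunoprecipitated and click-reacted with biotin azide. Blot read-outs: anti-V5/anti-mouse Dylight 680 for total, streptavidin-Dylight 800 for acylated.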

[8] = Cytotoxicity against HEK293 cells assessed as cell viability after 1 day by CellTiter-Glo luminescent assay; conditions: human
[9] = test system: HEK293; assay: Inhibition of beta-catenin-mediated transcriptional activity in Wnt3A knock out HEK293-STF cells preincubated for 4 hrs followed by Wnt-3A conditioned medium addition measured after 24 hrs by Steady-Glo luciferase assay; conditions: Homo sapiens
[10] = Oral bioavailability in mouse; assay type: ADME, organism-based; conditions: in vivo
[11] = test system: HT-1080; assay: Inhibition of luciferase expression in human HT1080 cells after 24 hrs; assay type: functional, cell-based
In short: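 HT1080 cells seeded at 150 000 per well a day before transfection. Transfected with control or murine PORCN plasmid (100 ng) plus Wnt/β-catenin reporter (550 ng) and Wnt3a (50 ng). Treated with serial dilutions from 625 to 0.2 nM at 0.1% DMSO final. Luciferase measured in lysate 24 h post-transfection.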

[12] = Half life in mouse at 1 mg/kg, iv; assay type: ADME, organism-based; conditions: in vivo
[13] = test system: Mus musculus; assay: Antitumor activity in Balb/c mouse MMTV-Wnt1 model assessed as tumor growth inhibition at 3 mg/kg administered once daily for 14 days via oral gavage relative to vehicle treated control; assay type: functional; conditions: 336 h, read-out: TGI
In short: (§1)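 Orthotopic MMTV-Wnt1 tumor fragments implanted in mammary fat pads of Balb/c nude mice. Dosing began 14 days later (day 1), with 10 mice per group and mean tumor volume 103–107 mm³. Oral gavage once daily for 14 days at 10 mL/kg in 50% PEG 400/deionized water. Doses were 1, 3 or 10 mg/kg. Caliper volumes gave %TGI versus vehicle at day 14. Statistics by one-way ANOVA with Dunnett's test.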

[14] = Cmax in mouse at 5 mg/kg, po; assay type: ADME, organism-based; parameters: dose 5 mg/kg, route oral; conditions: in vivo
[15] = Oral bioavailability in mouse at 5 mg/kg; assay type: ADME, organism-based; conditions: in vivo
[16] = target: T3, Protein-serine O-palmitoleoyltransferase porcupine (Mus musculus) (UniProt Q9JJJ7); conditions: 0.2 to 625 nM
T3 sequence (whole entry): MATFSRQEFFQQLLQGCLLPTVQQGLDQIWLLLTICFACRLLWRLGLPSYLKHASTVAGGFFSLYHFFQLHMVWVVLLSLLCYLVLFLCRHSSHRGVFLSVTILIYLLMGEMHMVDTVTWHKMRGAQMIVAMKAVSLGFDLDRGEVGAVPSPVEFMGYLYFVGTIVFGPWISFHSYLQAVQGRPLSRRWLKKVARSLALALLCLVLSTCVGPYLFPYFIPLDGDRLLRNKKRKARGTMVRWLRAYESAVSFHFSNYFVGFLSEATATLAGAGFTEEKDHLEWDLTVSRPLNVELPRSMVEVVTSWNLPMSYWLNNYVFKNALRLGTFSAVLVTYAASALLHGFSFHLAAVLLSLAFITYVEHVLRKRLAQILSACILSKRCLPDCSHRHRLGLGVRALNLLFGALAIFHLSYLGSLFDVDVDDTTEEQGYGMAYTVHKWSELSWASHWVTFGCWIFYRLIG

[17] = test system: Mus musculus; assay: Antitumor activity in Balb/c mouse MMTV-Wnt1 model assessed as tumor growth inhibition at 10 mg/kg administered once daily for 14 days via oral gavage relative to vehicle treated control; assay type: functional; conditions: 336 h, read-out: TGI; in short: as §1
[18] = AUC (0 to last) in mouse at 5 mg/kg, po; assay type: ADME, organism-based; parameters: dose 5 mg/kg, time 0 - last, route oral; conditions: in vivo
[19] = test system: Mus musculus; assay: Antitumor activity in Balb/c mouse MMTV-Wnt1 model assessed as tumor growth inhibition administered once daily for 14 days via oral gavage; assay type: functional; in short: as §1
[20] = test system: Mus musculus; assay: Antitumor activity in Balb/c mouse MMTV-Wnt1 model assessed as tumor growth inhibition at 1 mg/kg administered once daily for 14 days via oral gavage relative to vehicle treated control; assay type: functional; conditions: 336 h, read-out: TGI; in short: as §1

What does the source list for O=C(CNc1ccc(-n2ccnc2)cc1)Nc1ccc(-c2ccccc2)cc1?
IC50 [1]: 0.03 µM; microsomal CLint [2]: 11 µL/min/mg

What does the source list for C[C@H](Nc1ccc(-c2ccnn2C)nc1)C(=O)Nc1ccc(-c2ccccc2)cn1?
IC50 [1]: 0.001 µM; solubility thermodynamic [3]: 4 µg/mL (≈ 10 µM); Papp [4]: 113 ×10⁻⁶ cm/s; IC50 [5]: > 20 µM; IC50 [6]: > 20 µM; microsomal CLint [2]: 8 µL/min/mg

For Cc1nccn1-c1ccc(OCC(=O)Nc2ccc(-c3ccccc3)cc2)cc1, which IC50 [1] is on record?
Its IC50 is 0.002 µM.

What about the IC50 [5] of the same compound?
Its IC50 is 1.9 µM.

What about the IC50 [6] of the same compound?
Its IC50 is 5.2 µM.

With O=C(Nc1ccc(-c2ccccc2)cc1)[C@H]1CCCN1c1ccc(-n2ccnc2)cc1 as the compound, how does the IC50 [1] read?
The IC50 was 33 µM.

For O=C(COc1ccc(-n2cccc2)cc1)Nc1ccc(-c2ccccc2)cc1, which IC50 [1] is on record?
The IC50 was greater than 50 µM.

What does the source list for C[C@@H](Oc1ccc(-n2ccnc2)cc1)C(=O)Nc1ccc(-c2ccccc2)cc1?
IC50 [1]: 0.13 µM; inhibition [7]: Active; microsomal CLint [2]: 63 µL/min/mg

Which IC50 [1] does the source give for C[C@H](Nc1ccc(-c2ccnn2C)nc1)C(=O)Nc1ccc(-c2cccnc2)nc1 here?
Its IC50 is 0.01 µM.

And the solubility thermodynamic [3]?
The solubility thermodynamic was 102 µg/mL (≈ 255 µM).

What about the Papp [4] of the same compound?
Its Papp is 26.8 ×10⁻⁶ cm/s.

And the IC50 [5]?
The IC50 was 3.3 µM.

What about the IC50 [6] of the same compound?
The IC50 was greater than 20 µM.

What about the microsomal CLint [2] of the same compound?
The microsomal CLint was 8 µL/min/mg.

What does the source list for C[C@H](Oc1ccc(-n2ccnc2)cc1)C(=O)Nc1ccc(-c2ccccc2)cc1?
IC50 [1]: 0.007 µM; microsomal CLint [2]: 85 µL/min/mg

With Cn1nccc1-c1ccc(OCC(=O)Nc2ccc(-c3ccccc3)cc2)cc1 as the compound, how does the IC50 [1] read?
Its IC50 is 0.004 µM.

And the IC50 [5]?
Its IC50 is greater than 20 µM.

And the IC50 [6]?
Its IC50 is greater than 20 µM.

With O=C(COc1ccc(-c2ccn[nH]2)cc1)Nc1ccc(-c2ccccc2)cc1 as the compound, how does the IC50 [1] read?
The IC50 was greater than 50 µM.

Which IC50 [1] does the source give for O=C(COc1ccc(-c2cnco2)cc1)Nc1ccc(-c2ccccc2)cc1 here?
Its IC50 is 0.042 µM.

And the IC50 [5]?
The IC50 was greater than 20 µM.

What about the IC50 [6] of the same compound?
The IC50 was greater than 20 µM.

Which results are given for C[C@@H](Nc1ccc(-n2ccnc2)cc1)C(=O)Nc1ccc(-c2ccccc2)cn1?
IC50 [1]: 0.689 µM; microsomal CLint [2]: 12 µL/min/mg

Which results are given for O=C(Nc1ccc(-c2ccccc2)cc1)[C@@H]1CCCN1c1ccc(-n2ccnc2)cc1?
IC50 [1]: 0.04 µM; microsomal CLint [2]: 18 µL/min/mg

For O=C(COc1ccc(-n2ccnc2)cc1)Nc1ccc(-c2ccccc2)cc1, which IC50 [1] is on record?
The IC50 was 0.015 to 0.019 µM.

What about the CC50 at 24 h [8] of the same compound?
The CC50 at 24 h was greater than 50 µM.

What about the solubility thermodynamic [3] of the same compound?
Its solubility thermodynamic is less than 1 µg/mL.

What about the inhibition [7] of the same compound?
Its inhibition is “Active”.

What about the Papp [4] of the same compound?
Its Papp is less than 1 ×10⁻⁶ cm/s.

And the IC50 [9]?
The IC50 was greater than 30 µM.

What about the bioavailability [10] of the same compound?
The bioavailability was less than 1%.

And the microsomal CLint [2]?
The microsomal CLint was 37 µL/min/mg.

What does the source list for C[C@H](Nc1ccc(-c2ccnn2C)nc1)C(=O)Nc1ccc(-c2cccnc2)cn1?
IC50 [1]: 0.001 µM; inhibition [11]: Dose-dependent effect; half-life [12]: 1.9 h; inhibition in vivo at 3 mg/kg [13]: 71%; solubility thermodynamic [3]: 72.5 µg/mL (≈ 181 µM); Cmax [14]: 4270 ng/mL; inhibition [7]: Active; bioavailability [15]: 106%; Papp [4]: 50.6 ×10⁻⁶ cm/s; inhibition [16]: Active; IC50 [5]: 8 µM; inhibition in vivo at 10 mg/kg [17]: 91%; AUC(0-t) [18]: 12300 ng·h/mL; TGI [19]: Dose-dependent effect; IC50 [6]: > 20 µM; inhibition in vivo at 1 mg/kg [20]: 50%; microsomal CLint [2]: 8 µL/min/mg

Which results are given for C[C@H](Nc1ccc(-n2ccnc2)cc1)C(=O)Nc1ccc(-c2ccccc2)cn1?
IC50 [1]: 0.005 µM; microsomal CLint [2]: 3.5 µL/min/mg
